Calls of active or inactive are those of the source. No cut-off for these calls is given here.
What was measured:
[1] = molecular target: T1, Nuclear factor erythroid 2-related factor 2 (Mus musculus) (UniProt Q60795); assay: Reduction of NrF2-mediated glutathione production in wild type MEF at 10 uM after 6 hrs using Elmans reagent relative to control; type: functional; design: scale not given: the % may be the effect or the level left
T1 sequence (whole entry): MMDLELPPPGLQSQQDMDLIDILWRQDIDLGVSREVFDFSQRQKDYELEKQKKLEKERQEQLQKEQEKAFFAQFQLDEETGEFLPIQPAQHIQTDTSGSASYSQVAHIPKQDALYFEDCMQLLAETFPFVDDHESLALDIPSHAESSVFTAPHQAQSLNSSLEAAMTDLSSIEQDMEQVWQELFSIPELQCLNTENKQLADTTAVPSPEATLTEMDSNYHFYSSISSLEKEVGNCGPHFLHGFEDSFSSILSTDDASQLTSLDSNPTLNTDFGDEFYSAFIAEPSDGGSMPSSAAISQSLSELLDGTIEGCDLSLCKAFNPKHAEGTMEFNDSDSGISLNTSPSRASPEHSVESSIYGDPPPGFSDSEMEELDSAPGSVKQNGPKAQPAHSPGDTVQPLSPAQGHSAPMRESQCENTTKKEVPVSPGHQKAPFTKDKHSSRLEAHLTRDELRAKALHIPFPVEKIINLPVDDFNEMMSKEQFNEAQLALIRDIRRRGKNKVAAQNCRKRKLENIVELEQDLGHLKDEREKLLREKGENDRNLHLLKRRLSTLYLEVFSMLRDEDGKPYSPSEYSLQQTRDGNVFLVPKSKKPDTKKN
In short: (§1)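 Wildtype or Nrf2−/− MEF at 50% confluence given vehicle or 10 or 20 μM for 0, 6, 9 or 24 h; washed, lysed in 5% metaphosphoric acid, protein removed by centrifugation. Free GSH by enzymatic recycling with Ellman's reagent, absorbance over time; normalized to BCA protein and to vehicle control; mean ± SD, n=3.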

[2] = molecular target: T2, Nuclear factor erythroid 2-related factor 2 (Homo sapiens) (UniProt Q16236); assay: Induction of NrF2 in human HepG2 cells at 20 uM after 6 hrs by ARE-luciferase reporter gene assay relative to control; type: functional, cell-based
T2 sequence (whole entry): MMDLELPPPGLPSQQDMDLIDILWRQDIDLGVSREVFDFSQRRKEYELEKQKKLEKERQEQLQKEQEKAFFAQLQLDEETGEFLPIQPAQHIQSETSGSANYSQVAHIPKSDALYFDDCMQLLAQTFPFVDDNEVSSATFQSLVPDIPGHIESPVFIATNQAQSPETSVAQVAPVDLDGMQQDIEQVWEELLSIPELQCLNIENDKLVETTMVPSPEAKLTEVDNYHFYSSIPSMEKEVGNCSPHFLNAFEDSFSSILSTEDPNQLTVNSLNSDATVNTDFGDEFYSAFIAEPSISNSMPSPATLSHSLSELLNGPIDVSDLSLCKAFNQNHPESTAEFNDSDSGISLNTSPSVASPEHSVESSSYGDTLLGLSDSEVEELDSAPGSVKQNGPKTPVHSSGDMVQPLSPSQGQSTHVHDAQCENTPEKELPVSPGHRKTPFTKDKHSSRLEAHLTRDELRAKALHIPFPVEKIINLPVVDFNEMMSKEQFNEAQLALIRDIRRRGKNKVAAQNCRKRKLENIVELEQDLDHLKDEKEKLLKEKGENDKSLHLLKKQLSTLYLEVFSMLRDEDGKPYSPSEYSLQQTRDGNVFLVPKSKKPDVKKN
In short: (§2)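 HepG2 ARE-luciferase reporter cells at 50% confluence, fresh medium with vehicle or 5, 10 or 20 μM compound for 6 h. Washed in PBS, lysed, luciferase activity of extracts read in single-tube luminometer; normalized to vehicle control; mean ± SD of 3 independent experiments.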

[3] = molecular target: T1, Nuclear factor erythroid 2-related factor 2 (Mus musculus); assay: Induction of NrF2-mediated glutathione production in wild type MEF at 20 uM after 24 hrs using Elmans reagent relative to control; type: functional; in short: as §1
[4] = molecular target: T2, Nuclear factor erythroid 2-related factor 2 (Homo sapiens); assay: Induction of NrF2 in human HepG2 cells at 10 uM after 6 hrs by ARE-luciferase reporter gene assay; type: functional, cell-based; in short: as §2
[5] = molecular target: T1, Nuclear factor erythroid 2-related factor 2 (Mus musculus); assay: Induction of nuclear NrF2-mediated GCLc expression in wild type MEF at 20 uM after 24 hrs by Western blotting relative to control; type: functional
In short: (§3)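 Wildtype or Nrf2−/− MEF at 50% confluence given vehicle or 10 or 20 μM for 24 h; cytoplasmic extracts, 50 μg protein per lane, 4-20% gradient gel, nitrocellulose, western blot for GCLc with HRP secondary and chemiluminescence. GCLc normalized to actin, then to vehicle control; mean ± SD of 3 independent experiments.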

[6] = molecular target: T1, Nuclear factor erythroid 2-related factor 2 (Mus musculus); assay: Induction of NrF2-mediated glutathione production in wild type MEF at 10 uM after 24 hrs using Elmans reagent relative to control; type: functional; in short: as §1
[7] = molecular target: T1, Nuclear factor erythroid 2-related factor 2 (Mus musculus); assay: Reduction of NrF2-mediated glutathione production in wild type MEF at 20 uM after 6 hrs using Elmans reagent relative to control; type: functional; design: scale not given: the % may be the effect or the level left; in short: as §1
[8] = tested on: HepG2; assay: Cytotoxicity against human HepG2 cells assessed as cell viability at 10 uM after 6 hrs by MTS assay; type: functional, cell-based
[9] = molecular target: T1, Nuclear factor erythroid 2-related factor 2 (Mus musculus); assay: Induction of nuclear NrF2 expression in wild type MEF […] at 10 to 20 uM after 24 hrs by Western blotting relative to control; type: functional
In short: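 Wildtype MEF at 50% confluence treated with vehicle or 10 or 20 μM for 24 h; washed, trypsinized, nuclear extracts prepared. 20 μg nuclear protein per lane, 4-20% gradient gel, nitrocellulose, milk block, primary antibody overnight 4 °C, HRP secondary, chemiluminescence. Nrf2 band normalized to Lamin A, then to vehicle control; mean ± SD, n=3.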

[10] = tested on: HepG2; assay: Cytotoxicity against human HepG2 cells assessed as cell viability at 50 uM after 6 hrs by MTS assay; type: functional, cell-based
[11] = tested on: HepG2; assay: Cytotoxicity against human HepG2 cells assessed as decrease in cell viability at 10 to 20 uM after 6 hrs by MTS assay; type: functional, cell-based
[12] = tested on: HepG2; assay: Cytotoxicity against human HepG2 cells assessed as cell viability at 50 uM after 6 hrs by MTS assay relative to control; type: functional; conditions: HepG2, 6 h, read-out: Activity
[13] = molecular target: T2, Nuclear factor erythroid 2-related factor 2 (Homo sapiens); assay: Ratio of compound to sulforaphane for induction of NrF2 in human HepG2 cells; type: functional, cell-based
[14] = tested on: MEF; assay: Cytotoxicity against NrF2 deficient MEF; type: cell-based; conditions: mouse
[15] = tested on: MEF; assay: Induction of GCLc in NrF2-deficient MEF at 20 uM after 24 hrs by Western blotting relative to control; type: functional, cell-based; conditions: Mus musculus; in short: as §3
[16] = tested on: MEF; assay: Induction of glutathione production in NrF2 deficient MEF at 20 uM after 24 hrs using Elmans reagent relative to control; type: functional, Mus musculus; in short: as §1
[17] = molecular target: T1, Nuclear factor erythroid 2-related factor 2 (Mus musculus); assay: Induction of NrF2-mediated glutathione production in wild type MEF at 10 uM after 6 hrs using Elmans reagent relative to control; type: functional; in short: as §1
[18] = tested on: MEF; assay: Induction of glutathione production in NrF2 deficient MEF at 10 uM after 24 hrs using Elmans reagent relative to control; type: functional, Mus musculus; in short: as §1
[19] = molecular target: T1, Nuclear factor erythroid 2-related factor 2 (Mus musculus); assay: Ratio of compound to sulforaphane activity for induction of nuclear NrF2 mediated GCLc in wild type MEF; type: functional
[20] = tested on: HepG2; assay: Cytotoxicity against human HepG2 cells assessed as decrease in cell viability after 6 hrs by MTS assay; type: functional, cell-based
[21] = molecular target: T1, Nuclear factor erythroid 2-related factor 2 (Mus musculus); assay: Induction of NrF2-mediated glutathione production in wild type MEF at 10 uM after 9 hrs using Elmans reagent relative to control; type: functional; in short: as §1
[22] = tested on: MEF; assay: Cytotoxicity against wild type MEF; type: cell-based; conditions: mouse
[23] = tested on: HepG2; assay: Cytotoxicity against human HepG2 cells assessed as cell viability at 20 uM after 6 hrs by MTS assay; conditions: HepG2, 6 h, read-out: Activity
[24] = molecular target: T2, Nuclear factor erythroid 2-related factor 2 (Homo sapiens); assay: Induction of NrF2 in human HepG2 cells after 6 hrs by ARE-luciferase reporter gene assay; type: functional, cell-based; in short: as §2

| Structure (SMILES) | Activity [1] | Activity [2] | Activity [3] | Activity [4] | fold change (FC) [5] | Activity [6] | Activity [7] | Activity [8] | fold change (FC) [9] | Activity [10] | Activity [11] | viability at 50 µM [12] | further results |
| --- | --- | --- | --- | --- | --- | --- | --- | --- | --- | --- | --- | --- | --- |
| C[S+]([O-])CCCCN=C=S (centres undefined) | 40% | Active | inactive | Active | 3.2 | Active | 20% | inactive | 3.5 | inactive |  |  |  |
| S=C=NCCc1ccccc1 |  |  |  |  |  |  |  |  |  | inactive |  |  |  |
| S=C=NCc1ccccc1 |  |  |  |  |  |  |  |  |  | inactive |  |  |  |
| [Se]=C=NCc1ccccc1 [BENZYLISOSELENOCYANATE] |  |  |  |  |  |  |  |  |  |  | Active | 0% |  |
| [Se]=C=NCCc1ccccc1 [PHENETHYLISOSELENOCYANATE] |  |  |  |  |  |  |  |  |  |  | Active | 14% |  |
| C[S+]([O-])CCCCN=C=[Se] (centres undefined) [SUFORAPHANE ISOSELENOCYANATE] | 40% | 5 | Active | Active | 4.1 | 160% | 20% | inactive | 4.5 |  | Active | 0% | Ratio [13]: 4; Activity [14]: Non-toxic; Activity [15]: inactive; Activity [16]: 70%; Activity [17]: Active; Activity [18]: 90%; Activity [19]: 30%; Activity [20]: Dose-dependent effect; Activity [21]: Active; Activity [22]: Non-toxic; viability at 20 µM [23]: 50%; Activity [24]: Dose-dependent effect |
